Experimental data: ChEMBL document CHEMBL3091336, “Analogs of the Allosteric Heat Shock Protein 70 (Hsp70) Inhibitor, MKT-077, as Anti-Cancer Agents” (ACS Med Chem Lett, 2013)

What was measured:
[1] = system: MDA-MB-231; experiment: Cytotoxicity against human MDA-MB-231 cells assessed as growth inhibition after 72 hrs by MTT assay; format: functional, cell-based; conditions: MDA-MB-231, 72 h
Procedure, shortened: (§1)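 Antiproliferative activity measured by MTT assay. EC50 is the average of triplicate experiments, with error as SEM.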

[2] = Half life in mouse liver microsomes at 1 uM incubated for 15 mins prior to beta-NADPH addition by LC-MS/MS analysis; format: ADME, Microsome; conditions: for t1/2: microsomes, 0.25 h, 1 µM; for half-life at 1 µM: liver microsomes
Procedure, shortened: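 Compounds at 1 μM incubated with mouse liver microsomes. Degradation followed by LC–MS and reported as half-life.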

[3] = system: MEF; experiment: Cytotoxicity against C57BL/6 mouse MEF assessed as growth inhibition after 72 hrs by MTT assay; format: cell-based; conditions: C57BL/6, MEF; procedure, shortened: as §1
[4] = system: MCF7; experiment: Cytotoxicity against human MCF7 cells assessed as growth inhibition after 72 hrs by MTT assay; format: functional, cell-based; conditions: MCF7, 72 h; procedure, shortened: as §1

| t1/2 [2] | Structure (SMILES) | EC50 [1] [µM] | EC50 [3] [µM] | EC50 [4] [µM] | half-life at 1 µM [2] [min] |
| --- | --- | --- | --- | --- | --- |
| ND(Insoluble) | C=CCn1c(=O)/c(=C2\Sc3ccccc3N2C)s/c1=C\c1cccc[n+]1C.[Cl-] | 3.6 | > 50 | 8.4 |  |
| ND(Insoluble) | CCn1c(=O)/c(=C2\Sc3cccc(F)c3N2C)s/c1=C\c1cccc[n+]1CC.[Cl-] | 3.8 | > 30 | 1 |  |
| ND(Insoluble) | CCn1c(=O)/c(=C2\Sc3cc(C(F)(F)F)ccc3N2C)s/c1=C\c1cccc[n+]1C.[Cl-] | 19 | > 50 | > 30 |  |
|  | CCn1c(=O)/c(=C2\Sc3ccccc3N2C)s/c1=C\c1cccc[n+]1C.[Cl-] | 2 | > 50 | 5.2 | < 5 |
| ND(Insoluble) | CCn1c(=O)/c(=C2\Sc3ccc(OC)cc3N2C)s/c1=C\c1cccc[n+]1C.[Cl-] | 2.8 | > 50 | 14 |  |
| ND(Insoluble) | CCn1c(=O)/c(=C2\Sc3c(Cl)cccc3N2C)s/c1=C\c1scc[n+]1Cc1ccccc1.[Cl-] | 0.5 | > 30 | 1 |  |
| ND(Insoluble) | CCn1c(=O)/c(=C2\Sc3ccccc3N2C)s/c1=C\c1scc[n+]1CC.[Cl-] | 2.2 | > 30 | 0.8 |  |
| ND(Insoluble) | CCn1c(=O)/c(=C2\Sc3ccc(F)cc3N2C)s/c1=C\c1cccc[n+]1CC.[Cl-] | 13 | > 30 | 2.4 |  |
| ND(Insoluble) | CCn1c(=O)/c(=C2\Sc3cc(F)ccc3N2C)s/c1=C\c1cccc[n+]1CC.[Cl-] | 8.3 | > 30 | 0.9 |  |
| ND(Insoluble) | CN1/C(=c2\s/c(=C\c3cccc[n+]3C)n(Cc3ccccc3)c2=O)Sc2ccccc21.[Cl-] | 1.8 | > 50 | 2.9 |  |
|  | CCn1c(=O)/c(=C2\Sc3cccc(Cl)c3N2C)s/c1=C\c1scc[n+]1Cc1ccccc1.[Cl-] | 0.4 | 7 | 0.8 | 8.8 |
| ND(Insoluble) | CCn1c(=O)/c(=C2\Sc3ccc(C(F)(F)F)cc3N2C)s/c1=C\c1cccc[n+]1C.[Cl-] | 21 | > 50 | > 30 |  |
| ND(Insoluble) | CCn1c(=O)/c(=C2\Sc3ccccc3N2C)s/c1=C\c1nccc[n+]1C.[Cl-] | 5.8 | > 50 | 9.1 |  |
| ND(Insoluble) | CCn1c(=O)/c(=C2\Sc3c(F)cccc3N2C)s/c1=C\c1cccc[n+]1CC.[Cl-] | 2.8 | 27 | 0.8 |  |

| Structure (SMILES) | t1/2 [2] | EC50 [1] [µM] | EC50 [3] [µM] | EC50 [4] [µM] | half-life at 1 µM [2] [min] |
| --- | --- | --- | --- | --- | --- |
| CCn1c(=O)/c(=C2\Sc3cc(F)ccc3N2C)s/c1=C\c1cccc[n+]1C.[Cl-] | 7.7 min | 5.6 | > 50 | 6.2 |  |
| CCn1c(=O)/c(=C2\Sc3ccc(F)cc3N2C)s/c1=C\c1cccc[n+]1C.[Cl-] | 23 min | 7.7 | > 50 | 18 |  |
| CCn1c(=O)/c(=C2\Sc3ccccc3N2C)s/c1=C\c1scc[n+]1Cc1ccccc1.[Cl-] | ND(Insoluble) | 0.5 | 6.8 | 0.6 |  |
| CCn1c(=O)/c(=C2\Sc3ccccc3N2C)s/c1=C\c1cc[n+](C)cc1.[Cl-] | ND(Insoluble) | 1.7 | > 50 | 19 |  |
| CCn1c(=O)/c(=C2\Sc3ccccc3N2C)s/c1=C\c1cccc[n+]1CCO.[Cl-] | ND(Insoluble) | 24 | > 50 | 6.9 |  |
| CCn1c(=O)/c(=C2\Sc3ccccc3N2C)s/c1=C\c1scc[n+]1C.[Cl-] | ND(Insoluble) | 5.1 | > 50 | 0.7 |  |
